Test system: Fibroblast
Experiment: Multiplex assay against human fibroblast
Format: toxicity, cell-based
Summary of the method: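 Cells were classed with CellPathfinder machine-learning gating, first as Hoechst high-intensity objects or normal cells, then (normal cells) as healthy, pyknosed or fragmented nuclei, and finally (pyknosed cells) as mitotic or apoptotic. Staining of live cells at seeding used Hoechst33342, BioTracker Green Microtubule Cytoskeleton Dye, MitoTracker Red and Annexin V Alexa Fluor 680, with imaging on a CQ1 microscope at 37°C and 5% CO2 after compound addition. Tubulin, mitochondrial-mass and membrane-permeability phenotypes are per cents of healthy-nucleus cells.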

[1] = 12 h, 1 µM, compound concentration 1 uM, replicate 1
[2] = 12 h, 1 µM, compound concentration 1 uM, replicate 2
[3] = 12 h, 10 µM, compound concentration 10 uM, replicate 1
[4] = 12 h, 10 µM, compound concentration 10 uM, replicate 2
[5] = 24 h, 1 µM, compound concentration 1 uM, replicate 1
[6] = 24 h, 1 µM, compound concentration 1 uM, replicate 2
[7] = 24 h, 10 µM, compound concentration 10 uM, replicate 1
[8] = 24 h, 10 µM, compound concentration 10 uM, replicate 2
[9] = 48 h, 1 µM, compound concentration 1 uM, replicate 1
[10] = 48 h, 1 µM, compound concentration 1 uM, replicate 2
[11] = 48 h, 10 µM, compound concentration 10 uM, replicate 1
[12] = 48 h, 10 µM, compound concentration 10 uM, replicate 2

## CC(C)(C)c1ccc(S(=O)(=O)Nc2ccc(Cl)cc2C(=O)c2cc[n+]([O-])cc2)cc1 [VERCIRNON]
[1]
  Population Apoptotic (%): 63%
  Population Fragmented Nuclei (%): 19%
  Population Healthy Nuclei (%): 65%
  Population Hoechst High Intensity Objects (%): 2%
  Population Membrane Permeable-Phenotype (%): 1%
  Population Mitochondria Different-Phenotype (%): 3%
  Population Mitotic Cells (%): 36%
  Population Normal (%): 97%
  Population Pyknosed Nuclei (%): 15%
  Population Tubulin-Different-Phenotype (%): 20%
  Total Cell Count: 148
[2]
  Population Apoptotic (%): 50%
  Population Fragmented Nuclei (%): 27%
  Population Healthy Nuclei (%): 46%
  Population Hoechst High Intensity Objects (%): 7%
  Population Membrane Permeable-Phenotype (%): 6%
  Population Mitochondria Different-Phenotype (%): 1%
  Population Mitotic Cells (%): 50%
  Population Normal (%): 92%
  Population Pyknosed Nuclei (%): 25%
  Population Tubulin-Different-Phenotype (%): 41%
  Total Cell Count: 152
[3]
  Population Apoptotic (%): 59%
  Population Fragmented Nuclei (%): 14%
  Population Healthy Nuclei (%): 64%
  Population Hoechst High Intensity Objects (%): 3%
  Population Membrane Permeable-Phenotype (%): 3%
  Population Mitochondria Different-Phenotype (%): 1%
  Population Mitotic Cells (%): 40%
  Population Normal (%): 96%
  Population Pyknosed Nuclei (%): 21%
  Population Tubulin-Different-Phenotype (%): 46%
  Total Cell Count: 107
[4]
  Population Apoptotic (%): 48%
  Population Fragmented Nuclei (%): 30%
  Population Healthy Nuclei (%): 44%
  Population Hoechst High Intensity Objects (%): 5%
  Population Membrane Permeable-Phenotype (%): 8%
  Population Mitochondria Different-Phenotype (%): 10%
  Population Mitotic Cells (%): 51%
  Population Normal (%): 94%
  Population Pyknosed Nuclei (%): 25%
  Population Tubulin-Different-Phenotype (%): 66%
  Total Cell Count: 114
[5]
  Population Apoptotic (%): 55%
  Population Fragmented Nuclei (%): 23%
  Population Healthy Nuclei (%): 62%
  Population Hoechst High Intensity Objects (%): 0%
  Population Membrane Permeable-Phenotype (%): 4%
  Population Mitochondria Different-Phenotype (%): 1%
  Population Mitotic Cells (%): 45%
  Population Normal (%): 99%
  Population Pyknosed Nuclei (%): 14%
  Population Tubulin-Different-Phenotype (%): 27%
  Total Cell Count: 141
[6]
  Population Apoptotic (%): 54%
  Population Fragmented Nuclei (%): 25%
  Population Healthy Nuclei (%): 57%
  Population Hoechst High Intensity Objects (%): 7%
  Population Membrane Permeable-Phenotype (%): 7%
  Population Normal (%): 92%
  Population Pyknosed Nuclei (%): 16%
  Population Tubulin-Different-Phenotype (%): 40%
  Total Cell Count: 142
[7]
  Population Apoptotic (%): 66%
  Population Fragmented Nuclei (%): 16%
  Population Healthy Nuclei (%): 66%
  Population Hoechst High Intensity Objects (%): 1%
  Population Membrane Permeable-Phenotype (%): 4%
  Population Mitochondria Different-Phenotype (%): 2%
  Population Mitotic Cells (%): 33%
  Population Normal (%): 98%
  Population Pyknosed Nuclei (%): 16%
  Population Tubulin-Different-Phenotype (%): 40%
  Total Cell Count: 114
[8]
  Population Apoptotic (%): 41%
  Population Fragmented Nuclei (%): 32%
  Population Healthy Nuclei (%): 42%
  Population Hoechst High Intensity Objects (%): 0%
  Population Membrane Permeable-Phenotype (%): 21%
  Population Mitochondria Different-Phenotype (%): 9%
  Population Mitotic Cells (%): 58%
  Population Normal (%): 99%
  Population Pyknosed Nuclei (%): 24%
  Population Tubulin-Different-Phenotype (%): 82%
  Total Cell Count: 120
[9]
  Population Apoptotic (%): 61%
  Population Fragmented Nuclei (%): 29%
  Population Healthy Nuclei (%): 58%
  Population Hoechst High Intensity Objects (%): 1%
  Population Membrane Permeable-Phenotype (%): 1%
  Population Mitochondria Different-Phenotype (%): 1%
  Population Mitotic Cells (%): 38%
  Population Normal (%): 98%
  Population Pyknosed Nuclei (%): 12%
  Population Tubulin-Different-Phenotype (%): 25%
  Total Cell Count: 151
[10]
  Population Apoptotic (%): 62%
  Population Fragmented Nuclei (%): 32%
  Population Healthy Nuclei (%): 55%
  Population Hoechst High Intensity Objects (%): 6%
  Population Membrane Permeable-Phenotype (%): 6%
  Population Mitochondria Different-Phenotype (%): 9%
  Population Mitotic Cells (%): 37%
  Population Normal (%): 93%
  Population Pyknosed Nuclei (%): 11%
  Population Tubulin-Different-Phenotype (%): 37%
  Total Cell Count: 145
[11]
  Population Apoptotic (%): 62%
  Population Fragmented Nuclei (%): 22%
  Population Healthy Nuclei (%): 64%
  Population Hoechst High Intensity Objects (%): 2%
  Population Membrane Permeable-Phenotype (%): 1%
  Population Mitochondria Different-Phenotype (%): 0%
  Population Mitotic Cells (%): 37%
  Population Normal (%): 97%
  Population Pyknosed Nuclei (%): 13%
  Population Tubulin-Different-Phenotype (%): 38%
  Total Cell Count: 120
[12]
  Population Apoptotic (%): 46%
  Population Fragmented Nuclei (%): 42%
  Population Healthy Nuclei (%): 46%
  Population Hoechst High Intensity Objects (%): 4%
  Population Membrane Permeable-Phenotype (%): 16%
  Population Mitochondria Different-Phenotype (%): 12%
  Population Mitotic Cells (%): 53%
  Population Normal (%): 95%
  Population Pyknosed Nuclei (%): 11%
  Population Tubulin-Different-Phenotype (%): 72%
  Total Cell Count: 122

## CC1(COc2ccc3c(c2)ncn3-c2ccc3cccc(N4CCC(N)CC4)c3n2)COC1 [CRENOLANIB]
[1]
  Population Apoptotic (%): 61%
  Population Fragmented Nuclei (%): 27%
  Population Healthy Nuclei (%): 60%
  Population Hoechst High Intensity Objects (%): 2%
  Population Membrane Permeable-Phenotype (%): 0%
  Population Mitochondria Different-Phenotype (%): 4%
  Population Mitotic Cells (%): 38%
  Population Normal (%): 97%
  Population Pyknosed Nuclei (%): 12%
  Population Tubulin-Different-Phenotype (%): 48%
[2]
  Population Apoptotic (%): 18%
  Population Fragmented Nuclei (%): 33%
  Population Healthy Nuclei (%): 47%
  Population Hoechst High Intensity Objects (%): 4%
  Population Membrane Permeable-Phenotype (%): 7%
  Population Mitochondria Different-Phenotype (%): 9%
  Population Mitotic Cells (%): 81%
  Population Normal (%): 95%
  Population Pyknosed Nuclei (%): 18%
  Population Tubulin-Different-Phenotype (%): 67%
[3]
  Population Apoptotic (%): 33%
  Population Fragmented Nuclei (%): 21%
  Population Healthy Nuclei (%): 48%
  Population Hoechst High Intensity Objects (%): 4%
  Population Membrane Permeable-Phenotype (%): 2%
  Population Mitochondria Different-Phenotype (%): 6%
  Population Mitotic Cells (%): 66%
  Population Normal (%): 95%
  Population Pyknosed Nuclei (%): 30%
  Population Tubulin-Different-Phenotype (%): 43%
[4]
  Population Apoptotic (%): 34%
  Population Fragmented Nuclei (%): 29%
  Population Healthy Nuclei (%): 40%
  Population Hoechst High Intensity Objects (%): 13%
  Population Membrane Permeable-Phenotype (%): 6%
  Population Mitochondria Different-Phenotype (%): 9%
  Population Mitotic Cells (%): 65%
  Population Normal (%): 86%
  Population Tubulin-Different-Phenotype (%): 48%
[5]
  Population Apoptotic (%): 92%
  Population Fragmented Nuclei (%): 29%
  Population Healthy Nuclei (%): 60%
  Population Hoechst High Intensity Objects (%): 0%
  Population Membrane Permeable-Phenotype (%): 0%
  Population Mitochondria Different-Phenotype (%): 9%
  Population Mitotic Cells (%): 7%
  Population Normal (%): 99%
  Population Pyknosed Nuclei (%): 9%
  Population Tubulin-Different-Phenotype (%): 61%
[6]
  Population Apoptotic (%): 50%
  Population Fragmented Nuclei (%): 41%
  Population Healthy Nuclei (%): 48%
  Population Hoechst High Intensity Objects (%): 1%
  Population Membrane Permeable-Phenotype (%): 4%
  Population Mitotic Cells (%): 50%
  Population Normal (%): 98%
  Population Pyknosed Nuclei (%): 10%
  Population Tubulin-Different-Phenotype (%): 63%
[7]
  Population Apoptotic (%): 36%
  Population Fragmented Nuclei (%): 23%
  Population Healthy Nuclei (%): 51%
  Population Hoechst High Intensity Objects (%): 16%
  Population Membrane Permeable-Phenotype (%): 0%
  Population Mitochondria Different-Phenotype (%): 8%
  Population Mitotic Cells (%): 63%
  Population Normal (%): 83%
  Population Pyknosed Nuclei (%): 24%
  Population Tubulin-Different-Phenotype (%): 23%
[8]
  Population Apoptotic (%): 34%
  Population Fragmented Nuclei (%): 25%
  Population Healthy Nuclei (%): 46%
  Population Hoechst High Intensity Objects (%): 17%
  Population Membrane Permeable-Phenotype (%): 6%
  Population Mitochondria Different-Phenotype (%): 6%
  Population Mitotic Cells (%): 65%
  Population Normal (%): 82%
  Population Pyknosed Nuclei (%): 28%
  Population Tubulin-Different-Phenotype (%): 38%
[9]
  Population Apoptotic (%): 75%
  Population Fragmented Nuclei (%): 32%
  Population Healthy Nuclei (%): 60%
  Population Hoechst High Intensity Objects (%): 1%
  Population Membrane Permeable-Phenotype (%): 0%
  Population Mitochondria Different-Phenotype (%): 8%
  Population Mitotic Cells (%): 25%
  Population Normal (%): 98%
  Population Pyknosed Nuclei (%): 7%
  Population Tubulin-Different-Phenotype (%): 55%
[10]
  Population Apoptotic (%): 20%
  Population Fragmented Nuclei (%): 44%
  Population Healthy Nuclei (%): 44%
  Population Hoechst High Intensity Objects (%): 0%
  Population Membrane Permeable-Phenotype (%): 5%
  Population Mitochondria Different-Phenotype (%): 7%
  Population Mitotic Cells (%): 80%
  Population Normal (%): 99%
  Population Pyknosed Nuclei (%): 12%
  Population Tubulin-Different-Phenotype (%): 74%
[11]
  Population Apoptotic (%): 42%
  Population Fragmented Nuclei (%): 16%
  Population Healthy Nuclei (%): 62%
  Population Hoechst High Intensity Objects (%): 24%
  Population Membrane Permeable-Phenotype (%): 1%
  Population Mitochondria Different-Phenotype (%): 6%
  Population Mitotic Cells (%): 57%
  Population Normal (%): 75%
  Population Pyknosed Nuclei (%): 21%
  Population Tubulin-Different-Phenotype (%): 23%
[12]
  Population Apoptotic (%): 37%
  Population Fragmented Nuclei (%): 23%
  Population Healthy Nuclei (%): 42%
  Population Hoechst High Intensity Objects (%): 21%
  Population Mitotic Cells (%): 62%
  Population Normal (%): 78%
  Population Pyknosed Nuclei (%): 33%
  Population Tubulin-Different-Phenotype (%): 27%
